EBI2 block – EBI2 (human) antagonism. EBI2 beta-arrestin recruitment, luminescence, 7a,25-OHC stimulated. inhibition, % at 5 µM. actives 0.81% (n = 360,000); in the data active = inhibition above about 38%;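 note: enzyme fragment complementation signal reports receptor beta-arrestin coupling in cells; 0% = agonist plus DMSO wells and 100% = wells without agonist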
Target sequence (P32249 whole entry, looked up, the tested form may be a part): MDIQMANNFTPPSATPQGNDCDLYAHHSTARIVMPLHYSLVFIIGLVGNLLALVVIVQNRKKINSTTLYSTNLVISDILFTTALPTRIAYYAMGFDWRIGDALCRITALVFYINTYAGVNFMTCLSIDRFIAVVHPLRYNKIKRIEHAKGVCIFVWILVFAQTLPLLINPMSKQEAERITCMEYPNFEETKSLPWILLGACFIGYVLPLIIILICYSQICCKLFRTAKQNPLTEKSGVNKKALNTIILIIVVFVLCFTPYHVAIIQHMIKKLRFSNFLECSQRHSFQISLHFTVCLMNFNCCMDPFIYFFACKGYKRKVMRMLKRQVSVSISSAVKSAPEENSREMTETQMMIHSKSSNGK
Myeloid diff MLP – compounds promoting myeloid differentiation. ER-HoxA9 myeloid progenitors, lysozyme-GFP differentiation, flow cytometry. calls only at 10 µM. actives 1% (n = 360,000). AID 624256;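 active = normalized GFP-positive differentiation at or above the plate's own cutoff, the solvent-only control mean plus 3 SD; inconclusive = no clear call, values can overlap the other calls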;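 note: cells exposed to compound for four days before flow analysis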
MC4R antag cAMP – antagonists of human melanocortin 4 receptor (MC4R); actives 0.48% (n = 360,000); inhibition, % at 6.5 µM; MC4R-expressing cells, MTII-stimulated cAMP, LANCE TR-FRET; AID 540295;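 active = inhibition above its plate's cutoff, the mean of tested wells on that plate plus 3 SD, cut at about 29% in these data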;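 note: 0% = Melanotan II alone and 100% = Melanotan II plus saturating MCL0020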
Target sequence (P32245 whole entry, looked up): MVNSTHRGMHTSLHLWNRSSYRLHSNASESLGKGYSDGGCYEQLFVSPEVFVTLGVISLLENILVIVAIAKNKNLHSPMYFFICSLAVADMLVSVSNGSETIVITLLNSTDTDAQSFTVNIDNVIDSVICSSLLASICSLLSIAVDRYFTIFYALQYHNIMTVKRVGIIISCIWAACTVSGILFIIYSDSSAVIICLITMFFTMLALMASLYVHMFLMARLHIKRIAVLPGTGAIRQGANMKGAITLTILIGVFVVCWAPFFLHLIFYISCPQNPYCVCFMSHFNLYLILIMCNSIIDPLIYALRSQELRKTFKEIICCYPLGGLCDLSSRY
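Test system: U2OS cells stably expressing human melanocortin 4 receptor (MC4R); also added: Melanotan II challenge; compound: 6.5 µM single dose; timing: 30-min compound preincubation, 1-h Melanotan II challenge, 1-h detection, room temperature; signal: Eu-cAMP/anti-cAMP TR-FRET, emission 671 nm; repeats: one well per compound, no replicates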
MC4R ag barr – agonists of human melanocortin 4 receptor (MC4R) beta-arrestin; actives 0.98% (n = 360,000); U2OS MC4R beta-arrestin complementation, luminescence; percent of melanotan II response, DMSO zero; activation, % at 8.9 µM; P32245;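 active = activation above a per-plate cutoff, the mean activation of sample wells on that plate plus 3 SD, cut at about 8% in these data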
Granule exo inh – blocks lytic granule exocytosis; TALL-104 LAMP-1 surface exposure, flow cytometry; cells stimulated with thapsigargin and PMA; actives 0.66% (n = 360,000); inhibition, % at 10 µM;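 active = inhibition above about 55%, limit read from the data; inconclusive = no clear call, values can overlap the other calls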
Myeloid diff CP1 – compounds promoting myeloid differentiation. AID 651706. ER-HoxA9 myeloid progenitors, GFP/Mac1 double-positive flow. actives 2% (n = 2,300). calls only. shares compounds with Myeloid diff MLP;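 active = share of green or green-and-red cells above 9 and 9% in run 1 or 4 and 3% in run 2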
GFP autofluor – compound fluorescence in myeloid differentiation counter-screen | shares compounds with Myeloid diff MLP | ER-HoxA9 myeloid progenitors, no estrogen, GFP autofluorescence flow cytometry; vehicle wells 0%, positive control 100% | fluorescence response, % (concentration not given with the values) | actives 7.4% (n = 2,300);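 active = over 5% cells positive for green fluorescent reporter, or over 2% positive for both it and APC stain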;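 note: range taken on the double positive population between DMSO and positive control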
An asterisk follows results filed as active; i = inactive; ? = inconclusive; / = no result shown; + = active, no number. Compounds with a hit are over-represented: about 3.7% of the library has one in this group of screens.

SMILES	EBI2 block	Myeloid diff MLP	MC4R antag cAMP	MC4R ag barr	Granule exo inh	Myeloid diff CP1	GFP autofluor
CCCCSCCCNC(=O)c1ccc(CS(=O)(=O)c2ccc(OC)cc2)o1	14.0	/	4.3	0.1	13.3	/	/
CS(=O)(=O)c1ccc2nc(NC(=O)CS(=O)(=O)Cc3ccccc3)sc2c1	-5.3	+	12.5	-2.6	0.6	i	0.0
COc1cc(NC(=S)Nc2ccccn2)c(OC)cc1Cl	-0.6	i	1.9	7.2	-1.0	i	0.3
COc1cccc(OC)c1C(=O)Nc1nc2ccc(S(C)(=O)=O)cc2s1	4.0	+	5.3	3.2	7.6	i	0.0
CCCn1ncc(CN2CCC(C(=O)Nc3cccc(-c4cccc(F)c4)c3)CC2)c1C	-8.8	+	-9.1	2.2	21.8	i	0.0
COc1cc(S(=O)(=O)N2CCC(c3nc4ccccc4s3)CC2)ccc1S(=O)(=O)N1CC(C)CC(C)C1 (centres undefined)	-6.9	i	-2.1	1.0	-1.2	i	0.9
COc1ccc(C(=O)Nc2cccc(C(=O)N/N=C/c3ccc(OC)cc3OC)c2)cc1	-0.9	i	6.7	-0.5	-0.8	i	0.0
Cc1cc(NC(=O)c2cc(-c3ccc4c(c3)OCO4)on2)n(-c2ccccc2)n1	1.8	+	-0.6	6.2	-4.3	i	0.0
Cc1cccc(NC(=O)C(=O)NCCc2c[nH]c3ccccc23)c1C	6.6	i	13.1	1.0	-0.9	i	0.4
O=C(NCc1ccccc1)C1=C[C@@H](c2csc3ccccc23)C[C@@H](OCc2ccc(CO)cc2)O1	21.8	+	13.6	-1.1	-14.3	i	0.0
Cc1ccc(S(=O)(=O)N2C[C@H]3C(=O)C[C@@H](c4ccccc4)N(S(=O)(=O)c4ccc(C)cc4)[C@H]3C[C@H]2c2cccc(C)c2)cc1	5.0	+	/	/	0.7	i	0.3
CCOc1ncccc1C(=O)N1CCN(S(=O)(=O)c2ccc3ccccc3c2)CC1	6.9	i	-14.5	-0.6	-1.9	i	0.0
CN1C(=O)N2CN(C3CCCCC3)CN3C(=O)N(C)C1C23 (centres undefined)	-14.6	i	11.4	-1.6	1.4	i	0.0
COc1cc(-c2ncc3ccccn23)cc(OC)c1OC	1.5	+	-11.7	-1.5	-3.0	i	0.0
COc1ccc2c(c1)OC[C@H]1[C@H]2N2C(=O)c3cc(OC)ccc3NC(=O)[C@@]2(C)[C@H]1c1ccccc1	2.6	i	5.5	-2.2	-7.2	i	0.0
Cc1csc(SCC(=O)c2c(N)n(CC(C)C)c(=O)n(C)c2=O)n1	-3.3	+	-0.7	-0.8	-1.3	i	51.4*
CC(=O)Nc1ccc(NC(=O)CSc2nccn2Cc2ccccc2)cc1	-2.3	+	8.1	0.3	0.2	i	0.0
O=C(c1cccs1)N1C[C@@H](n2cc(-c3ccc(F)cc3)nn2)[C@H](O)C[C@@H]1c1ccc(Cl)cc1	38.9	i	16.8	-0.5	10.9	i	0.7
Cc1ccc(Oc2ccc(Cl)cc2NC(=O)c2cnccn2)cc1	-1.4	+	-4.8	2.6	2.8	i	0.0
O=C(/C=C\Nc1ccccn1)c1ccc(Cl)cc1	5.7	+	-4.6	0.9	13.8	i	0.0
COC(=O)c1ccc(NC(=S)NC2CCCCC2C)cc1 (centres undefined)	3.6	+	-6.5	-0.7	11.7	i	0.0
CN(Cc1cccs1)C(=O)CCc1c[nH]c2ccccc12	5.9	i	3.7	-4.3	3.8	/	/
CC(NCc1cccc(OCc2ccccc2)c1)C(O)c1ccccc1 (centres undefined)	-14.8	i	-2.8	5.0	-3.1	/	/
Cc1ccc([N+](=O)[O-])cc1S(=O)(=O)Nc1ccc(-c2ccc(N3CCOCC3)nn2)cc1	3.2	i	-0.1	-2.1	2.7	/	/
COC(=O)c1ccccc1NC(=O)C1CC=CCC1C(=O)O (centres undefined)	-13.3	i	0.0	1.0	-0.8	i	0.0
SMILES	EBI2 block	Myeloid diff MLP	MC4R antag cAMP	MC4R ag barr	Granule exo inh	Myeloid diff CP1	GFP autofluor
COc1ccc(C(=O)NCCCNC(=O)c2cccnc2)cc1Br	2.6	i	4.5	-1.5	0.0	/	/
c1ccc(Cn2ncc3c(NCc4ccco4)ncnc32)cc1	-7.3	i	15.0	-0.5	2.0	i	0.3
O=C(COc1coc(CN2CCCc3ccccc32)cc1=O)Nc1ccc([N+](=O)[O-])cc1	-8.7	+	-1.5	-0.2	-4.0	i	0.0
NC(=O)c1ccccc1OCC(=O)N1CCC(Cc2ccccc2)CC1	-6.5	i	6.8	-1.0	-0.1	/	/
CC(=O)OCC(=O)Nc1ccc(Cl)cc1Cl	-2.5	i	-5.1	-2.3	-1.8	/	/
O=C(Cc1ccc(Cl)cc1Cl)NCC1(N2CCOCC2)CCCCC1	-0.8	i	11.5	0.0	-5.7	i	0.0
CC(C)c1nc(SCC(=O)N2CCCC2)c2c(=O)n(C)c(=O)n(C)c2n1	3.0	+	-3.6	1.7	2.1	i	0.2
Cc1ccc(C)c(C(=O)NCCN(C)C)c1	-1.5	i	-5.7	-2.2	0.4	/	/
Cc1nc2ccccn2c1C(=O)/C=C/c1ccc(F)cc1	5.1	i	3.8	-4.1	0.0	i	0.3
Cc1ccc(S(=O)(=O)N2CCOCC2)cc1NC(=O)CN1CCN(C)CC1	-3.1	i	-2.6	-2.1	4.6	/	/
CC1(C(=O)NS(=O)(=O)c2ccc3c(c2)CCO3)CCN1C(=O)c1ccccc1CCc1ccccc1 (centres undefined)	-0.4	i	6.5	-0.4	2.7	/	/
CCC(C)[C@H](NC(=O)[C@@H]1Cc2c([nH]c3ccccc23)C2c3ccccc3C(=O)N21)C(=O)NCC1CCCO1 (some centres undefined)	-7.9	+	12.1	-0.2	-0.8	i	0.0
CCOC(=O)c1cc(C(=O)OCC)c2cc(Br)ccc2n1	-12.8	+	16.1	2.6	2.6	i	0.0
CC(C)Cc1ccc(/C=C/C(=O)NC2CC2)cc1	-2.2	i	-2.8	-0.9	-6.2	/	/
COc1ccc(CCNC(=O)CN(Cc2ccc(Cl)cc2)S(C)(=O)=O)cc1	9.7	i	5.7	0.1	10.9	/	/
Cn1nc(C(C)(C)C)cc1NC(=O)C1(C)CCN1C(=O)CCc1ccccc1 (centres undefined)	-1.6	i	-0.8	0.2	-0.4	/	/
